From ChEMBL document CHEMBL1153374, “Synthesis, anti-inflammatory, and antioxidant activities of 18beta-glycyrrhetinic acid derivatives as chemical mediators and xanthine oxidase inhibitors” (Bioorg Med Chem, 2009)
Calls of active or inactive are those of the source. The rule behind the calls is not given here.

Experiments:
RAW264.7 [1] = test: Inhibition of LPS-induced TNFalpha release in mouse RAW264.7 cells pretreated 1 hr before LPS challenge by enzyme immunoassay; format: functional, cell-based
Method in brief: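 RAW 264.7 murine macrophages were incubated with compound (diluted from DMSO stock; final DMSO <0.5% v/v), then stimulated with LPS. Secreted TNF-α in culture supernatant was quantified by EIA kit. Data are means ± SD, n = 3–6. IC50 was taken from concentration–response curves.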

Neutrophil [2] = test: Inhibition of PMA-stimulated super oxide anion generation in Sprague-Dawley rat neutrophils; format: functional, cell-based
Method in brief: (§1)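 Peripheral blood neutrophils were isolated from Sprague-Dawley rats. Stimulus was fMLP (0.3 µM) with cytochalasin B (5 µg/mL) for 30 min, or PMA (3 nM). Superoxide was measured as SOD-inhibitable cytochrome c reduction. DPI was the reference inhibitor. IC50 was taken from concentration–response curves; means ± SD, n = 3–6.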

Neutrophil [3] = test: Inhibition of fMLP/cytochalasin B-stimulated super oxide anion generation in Sprague-Dawley rat neutrophils; format: functional, cell-based; method in brief: as §1
Nucleic Acid = test: Inhibition of superoxide anion induced DNA damage of Escherichia coli pBR322 at 300 uM by gel electrophoresis; format: functional
Method in brief: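 Supercoiled pBR322 plasmid DNA (1 µg/µL) was exposed to xanthine (2 mM)/xanthine oxidase (0.7 U/mL) in 10 mM phosphate buffer, pH 7.4, with compound for 20 min at 37 °C. SOD and quercetin served as comparators. Mixtures were electrophoresed on 1.0% agarose with ethidium bromide (0.05 µg/mL) in TAE, 100 V, 30 min.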

[4] = tested on: Radical scavenging activity; test: Antioxidant activity assessed as DPPH radical scavenging activity; format: functional
RAW264.7 [5] = test: Inhibition of LPS-induced nitric oxide generation in mouse RAW264.7 cells pretreated 1 hr before LPS challenge by Griess method; format: functional, cell-based
Method in brief: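 Plated RAW 264.7 cells were preincubated with compound for 1 h at 37 °C, then stimulated with LPS at 1 µg/mL for 24 h. Nitrite accumulated in the medium was measured by the Griess reaction. Results are % inhibition at a single concentration or IC50 from concentration curves. Data are means ± SD, n = 3–6. Final DMSO <0.5%.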

RAW264.7 [6] = test: Inhibition of LPS-induced iNOS protein expression in mouse RAW264.7 cells at 3 uM pretreated 1 hr before LPS challenge by Western blot; format: functional, cell-based
Method in brief: (§2)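 RAW 264.7 cells were pretreated 1 h with compound at 3 or 10 µM, then given LPS at 50 ng/mL for 24 h. Cells were washed with PBS, lysed in Laemmli SDS buffer and run on 10% SDS–PAGE, then transferred to PVDF and blocked in 5% milk/TBST. Blots were probed with monoclonal anti-iNOS (1:1000, 1 h) and HRP anti-mouse IgG (1:10,000), with ECL detection.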

RAW264.7 [7] = test: Inhibition of LPS-induced iNOS protein expression in mouse RAW264.7 cells at 10 uM pretreated 1 hr before LPS challenge by Western blot; format: functional, cell-based; method in brief: as §2
[8] = target: Xanthine dehydrogenase/oxidase (Homo sapiens, UniProt P47989); test: Inhibition of xanthine oxidase
Method in brief: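 Xanthine oxidase activity measured at 25 °C with xanthine as substrate, in 70 mM phosphate buffer (pH 7.5), following a modified published protocol. Compounds were taken from 30 mM DMSO stocks diluted in DMSO, with final DMSO below 0.5% (v/v).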

Chain of Xanthine dehydrogenase/oxidase (P47989 whole entry): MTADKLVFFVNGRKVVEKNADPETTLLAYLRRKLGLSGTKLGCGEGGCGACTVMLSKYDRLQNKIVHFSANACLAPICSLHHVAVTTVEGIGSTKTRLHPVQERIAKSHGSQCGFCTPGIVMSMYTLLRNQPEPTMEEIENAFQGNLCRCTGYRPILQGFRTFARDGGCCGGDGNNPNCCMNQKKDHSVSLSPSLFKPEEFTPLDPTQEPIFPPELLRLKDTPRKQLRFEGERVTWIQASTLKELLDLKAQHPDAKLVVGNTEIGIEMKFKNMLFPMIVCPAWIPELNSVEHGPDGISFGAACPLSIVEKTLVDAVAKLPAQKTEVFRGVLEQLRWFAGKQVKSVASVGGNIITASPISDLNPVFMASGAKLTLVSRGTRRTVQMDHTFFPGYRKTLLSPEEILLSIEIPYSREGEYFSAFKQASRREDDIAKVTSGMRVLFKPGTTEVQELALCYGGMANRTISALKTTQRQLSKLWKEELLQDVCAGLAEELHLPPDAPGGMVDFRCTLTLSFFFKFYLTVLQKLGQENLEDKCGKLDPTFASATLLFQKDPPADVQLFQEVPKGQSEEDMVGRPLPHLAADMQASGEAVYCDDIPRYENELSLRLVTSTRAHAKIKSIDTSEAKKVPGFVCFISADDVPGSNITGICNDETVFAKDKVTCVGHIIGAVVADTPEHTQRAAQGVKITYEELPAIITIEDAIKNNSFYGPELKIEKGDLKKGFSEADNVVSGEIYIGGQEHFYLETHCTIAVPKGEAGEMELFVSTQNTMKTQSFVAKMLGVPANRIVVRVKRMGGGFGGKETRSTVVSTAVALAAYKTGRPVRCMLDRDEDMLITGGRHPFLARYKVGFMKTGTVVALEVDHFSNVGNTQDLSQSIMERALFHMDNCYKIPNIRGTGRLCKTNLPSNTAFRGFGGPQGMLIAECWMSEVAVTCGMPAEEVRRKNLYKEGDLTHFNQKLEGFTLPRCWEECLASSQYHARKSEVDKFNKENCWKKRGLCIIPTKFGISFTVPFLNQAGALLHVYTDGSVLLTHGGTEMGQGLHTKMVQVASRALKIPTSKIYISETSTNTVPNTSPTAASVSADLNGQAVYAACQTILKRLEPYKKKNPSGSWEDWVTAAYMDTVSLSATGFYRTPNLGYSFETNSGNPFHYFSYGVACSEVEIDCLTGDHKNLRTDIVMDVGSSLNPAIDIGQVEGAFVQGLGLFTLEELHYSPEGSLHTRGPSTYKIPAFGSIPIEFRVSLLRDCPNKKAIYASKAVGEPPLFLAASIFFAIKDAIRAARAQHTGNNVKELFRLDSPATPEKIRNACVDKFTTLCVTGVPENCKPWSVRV

Structure (SMILES)	IC50 (RAW264.7 [1])	inhibition (RAW264.7 [1])	inhibition (Nucleic Acid)	inhibition [4]	IC50 (RAW264.7 [5])	other results
C=C(C)[C@@H]1CC[C@]2(C)[C@H](C(=O)C=C3[C@@H]4C[C@@](C)(C(=O)OCc5ccccc5)CC[C@]4(C)CC[C@]32C)[C@@]1(C)CCC(=O)O	2.3 µM	Dose-dependent effect				
c1ccc2c(c1)[I+]c1ccccc1-2 [DIPHENYLENEIODONIUM CHLORIDE]						IC50 (Neutrophil [2]): 1.8 µM; inhibition (Neutrophil [2]): Dose-dependent effect; IC50 (Neutrophil [3]): 2.7 µM; inhibition (Neutrophil [3]): Dose-dependent effect
COC(=O)[C@@]1(C)CC[C@]2(C)CC[C@]3(C)C(=CC(=O)[C@@H]4[C@@]5(C)CCC(=O)OC(C)(C)[C@@H]5CC[C@]43C)[C@@H]2C1			Active	inactive		IC50 (Neutrophil [2]): 12.9 µM; inhibition (Neutrophil [2]): Dose-dependent effect
O=c1c(-c2ccc(O)cc2)coc2cc(O)cc(O)c12 [GENISTEIN]	26.5 µM	Dose-dependent effect				
C=C(C)[C@@H]1CC[C@]2(C)[C@H](C(=O)C=C3[C@@H]4C[C@@](C)(C(=O)OC(C)C)CC[C@]4(C)CC[C@]32C)[C@@]1(C)CCC(=O)OC					> 30 µM	
C=C(C)[C@@H]1CC[C@]2(C)[C@H](C(=O)C=C3[C@@H]4C[C@@](C)(C(=O)OC)CC[C@]4(C)CC[C@]32C)[C@@]1(C)CCC(=O)OC					> 30 µM	
C=C(C)[C@@H]1CC[C@]2(C)[C@H](C(=O)C=C3[C@@H]4C[C@@](C)(C(=O)NC(C)C)CC[C@]4(C)CC[C@]32C)[C@@]1(C)CCC(=O)OC			Active	inactive	13.1 µM	IC50 (Neutrophil [2]): 15.6 µM; inhibition (Neutrophil [2]): Dose-dependent effect; inhibition (RAW264.7 [6]): Active; inhibition (RAW264.7 [7]): Active
CC(=N)NCc1cccc(CN)c1 [1400W]					1.5 µM	
CC1(C)C(=O)CC[C@]2(C)[C@H]3C(=O)C=C4[C@@H]5C[C@@](C)(C(=O)O)CC[C@]5(C)CC[C@@]4(C)[C@]3(C)CC[C@@H]12			Active	inactive	> 30 µM	inhibition (INH) [8]: Not Active; IC50 (Neutrophil [3]): 10.3 µM; inhibition (Neutrophil [3]): Dose-dependent effect
CC1(C)[C@@H](O)CC[C@]2(C)[C@H]3C(=O)C=C4[C@@H]5C[C@@](C)(C(=O)O)CC[C@]5(C)CC[C@@]4(C)[C@]3(C)CC[C@@H]12 [ENOXOLONE]	1.3 µM	Dose-dependent effect				
Oc1ncnc2[nH]ncc12 [ALLOPURINOL]				inactive		inhibition (INH) [8]: Not Active
C=C(C)[C@@H]1CC[C@]2(C)[C@H](C(=O)C=C3[C@@H]4C[C@@](C)(C(=O)OC)CC[C@]4(C)CC[C@]32C)[C@@]1(C)CCC(=O)O	26.1 µM	Dose-dependent effect				
C=C(C)[C@@H]1CC[C@]2(C)[C@H](C(=O)C=C3[C@@H]4C[C@@](C)(C(=O)Nc5ccccc5)CC[C@]4(C)CC[C@]32C)[C@@]1(C)CCC(=O)O	27.7 µM	Dose-dependent effect				
C=C(C)[C@@H]1CC[C@]2(C)[C@H](C(=O)C=C3[C@@H]4C[C@@](C)(C(=O)NC(C)C)CC[C@]4(C)CC[C@]32C)[C@@]1(C)CCC(=O)O			Active	inactive		IC50 (Neutrophil [3]): 9.8 µM; inhibition (Neutrophil [3]): Dose-dependent effect
C=C(C)[C@@H]1CC[C@]2(C)[C@H](C(=O)C=C3[C@@H]4C[C@@](C)(C(=O)O)CC[C@]4(C)CC[C@]32C)[C@@]1(C)CCC(=O)O			Active	inactive		IC50 (Neutrophil [3]): 7 µM; inhibition (Neutrophil [3]): Dose-dependent effect
C=C(C)[C@@H]1CC[C@]2(C)[C@H](C(=O)C=C3[C@@H]4C[C@@](C)(C(=O)OCc5ccccc5)CC[C@]4(C)CC[C@]32C)[C@@]1(C)CCC(=O)OC	13.7 µM	Dose-dependent effect	Active	inactive	> 30 µM	IC50 (Neutrophil [2]): 17 µM; inhibition (Neutrophil [2]): Dose-dependent effect
C=C(C)[C@@H]1CC[C@]2(C)[C@H](C(=O)C=C3[C@@H]4C[C@@](C)(C(=O)Nc5ccccc5)CC[C@]4(C)CC[C@]32C)[C@@]1(C)CCC(=O)OC	15.5 µM	Dose-dependent effect				
